Hits are enriched below; roughly 4.1% of the tested compounds scored in any of these assays.
hERG rescue – shields human hERG channel from block by proarrhythmic agents. CHO-hERG, FluxOR thallium flux, dofetilide IC70 present. activation (rescue from dofetilide block), less the hit threshold, % at 10 µM. 310,000 compounds, 0.51% hits. Q12809;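 active = activation above the mean of controls blocked by dofetilide plus 5 SD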;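 also: thallium influx through hERG after potassium depolarization seen as dye fluorescence rise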
KCNK3 block – human KCNK3 channel inhibition, primary screen | O14649 | CHO-KCNK3 thallium flux, FluxOR fluorescence; stronger effect = lower value | B-score at 10 µM | 340,000 compounds, 0.84% hits | AID 602410;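 active = B-score under library mean minus 4 SD, starting fluorescence ratio at most library mean plus 5 SD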;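 also: more negative B-score means stronger inhibition of thallium flux through KCNK3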
Target sequence (O14649 whole entry, looked up): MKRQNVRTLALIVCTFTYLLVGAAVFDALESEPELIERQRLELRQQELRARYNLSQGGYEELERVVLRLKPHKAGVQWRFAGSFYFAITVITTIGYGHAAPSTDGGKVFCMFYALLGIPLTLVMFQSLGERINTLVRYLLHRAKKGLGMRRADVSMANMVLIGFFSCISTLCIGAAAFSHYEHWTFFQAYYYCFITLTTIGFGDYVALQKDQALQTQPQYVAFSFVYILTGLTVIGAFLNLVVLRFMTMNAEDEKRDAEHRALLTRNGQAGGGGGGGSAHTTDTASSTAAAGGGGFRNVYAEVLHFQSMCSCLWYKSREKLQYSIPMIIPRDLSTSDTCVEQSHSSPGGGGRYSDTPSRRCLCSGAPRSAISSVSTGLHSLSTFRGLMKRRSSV
KCC2 mod – modulators of human KCC2 chloride dependent transport; Q9H2X9; KCC2 cells, thallium flux FluoZin-2 fluorescence; B-score of Tl+ flux slope (higher = more flux/activation; lower = inhibition) at 10 µM; 190,000 compounds, 2.2% hits; AID 1456;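 active = thallium flux slope and its plate-corrected score both differing from the plate sample mean at a set confidence after two filtering rounds, in either direction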;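 also: slope of fluorescence scaled to starting intensity during 10 to 20 s after thallium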
KCNQ1 inh – human KCNQ1 channel inhibition | P51787 | CHO-K1 KCNQ1, FluxOR thallium flux fluorescence; stronger effect = higher value | B-score at 10 µM | 310,000 compounds, 1.3% hits | AID 2642;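 active = compounds whose thallium flux B-score, printed positive for inhibition, exceeds three library SD while starting fluorescence stays within three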;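 also: channel opened by potassium depolarization with thallium stimulus after 20 min compound exposure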
KCNK9 inh – inhibitors of human KCNK9 two-pore domain potassium channel. HEK293 KCNK9, FluxOR thallium flux fluorescence; stronger effect = lower value. B-score at 10 µM. 310,000 compounds, 1.2% hits. AID 488922;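 active = ratio B-score over 3 SD below the library mean, with starting fluorescence within 5 SD of its mean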;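 also: negative B-score means less thallium flux so channel inhibition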
KCNQ1 act – potentiators or activators of human KCNQ1 potassium channel. AID 2648. B-score at 10 µM. CHO-K1 KCNQ1, thallium flux FluxOR fluorescence; stronger effect = higher value. 310,000 compounds, 0.35% hits. P51787;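 active = fluorescence ratio B-score, a plate-corrected score, at least three library SD, with initial intensity B-score within 5 SD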
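assay system = KCNQ1-transfected CHO-K1 cells | medium = assay buffer with matched DMSO | probe or stimulus = depolarizing K+/Tl+ stimulus, K2SO4 and Tl2SO4 each 12.5 mM in 5x stock | dosing = single dose | incubation = dye 90 min, compound 20 min, room temperature | detection = kinetic FluxOR fluorescence, 10 s baseline plus 110 s post-stimulus | evaluation = ratio B score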
Of the large screens only hits and unclear results are named; the others gave an inactive call.

CC(On1c(-c2ccccc2)nc2ccc(Cl)cc21)C(=O)O (centres undefined)	none
O=C(Oc1ccc2c(=O)c(Oc3ccc4ccccc4c3)coc2c1)c1cncc(Br)c1	hERG rescue 11 (no result: KCC2 mod)
COc1ccccc1-c1cc(C(F)(F)F)nc(NCc2ccco2)n1	KCNK9 inh -7.3 (no result: KCC2 mod)
Cc1ccc(-c2nc(=S)c3c(n2Cc2ccco2)CCCC3)cc1	KCC2 mod 24.7 (no result: hERG rescue, KCNQ1 inh, KCNK9 inh, KCNQ1 act)
NS(=O)(=O)c1ccc(NC(=O)CSc2ncnc3ccccc23)cc1	none
CCOC(=O)Cc1csc(NC(=S)NC(=O)c2ccccc2)n1	KCC2 mod 52
CCN(CC)S(=O)(=O)c1ccc(N2CCOCC2)c(NC(=O)c2ccc3c(c2)OCCO3)c1	none (no result: KCC2 mod)
Cc1csc(NC(=S)NC(=O)c2ccccc2)n1	hERG rescue 4.7 (no result: KCC2 mod)
O=C(CNC(=O)N1CC(=O)Nc2ccccc21)Nc1ccc(Cl)cc1	none (no result: KCC2 mod)
CC(C)(C)Cc1nnc(NC(=O)c2ccco2)s1	hERG rescue 18 (no result: KCC2 mod)
CCOC(=O)c1sc(NC(=O)C(CC)Sc2nnc3c4ccccc4n(C(C)C)c3n2)nc1C (centres undefined)	KCNK3 block -10.9 (no result: hERG rescue, KCNQ1 inh, KCNK9 inh, KCNQ1 act)
CC(C)c1ccc2c(c1)C(c1cccs1)=NNC(c1ccncc1)=N2	KCNK9 inh -7.4
COCCN(CCOC)c1nc(S(=O)(=O)c2ccc(C)cc2)c(Cl)s1	KCNK9 inh -7.8
COc1ccc(S(=O)(=O)N2CCC(C(=O)NC(C)CCc3ccccc3)CC2)cc1 (centres undefined)	none (no result: KCC2 mod)
CCCOc1ccc(C(=O)NNC(=S)NC(=O)c2ccccc2)cc1	hERG rescue 17, KCNQ1 act 34 (no result: KCC2 mod)
CCN(Cc1ccncc1)Cc1cn(C)nc1-c1ccc(Oc2ccccc2)cc1	KCNQ1 inh 6
Cc1cc(C(=O)Nc2ccc(N3CCCC3)c(Cl)c2)ccc1[N+](=O)[O-]	none
CCOC(=O)C1CCN(C(=O)CCc2ccccc2)CC1	none
CN(CC(=O)Nc1ccc(Cl)c(C(F)(F)F)c1)C(=O)Cc1n[nH]c(=O)c2ccccc12	none (no result: KCC2 mod)
CC1C(=O)N2CCCc3cc(NC(=O)c4ccccc4F)cc1c32 (centres undefined)	none (no result: KCC2 mod)
CC1=C(C#N)C(=O)N(C2CCS(=O)(=O)C2)C(=O)/C1=C\c1ccc(C)o1 (centres undefined)	KCNQ1 inh 7, KCNK9 inh -6.9 (no result: KCNK3 block)
COc1ccc(C(=O)NCC(C)NC(=O)c2ccc(OC)c(OC)c2)cc1OC (centres undefined)	none (no result: KCC2 mod)
COc1ccc(Cl)cc1NC(=S)NCCSc1ccc(C)cc1	KCNK9 inh -8.1
Cc1ccc(S(=O)(=O)N2CCOCC2)cc1NC(=O)COC(=O)CCOc1ccc(C(C)(C)C)cc1	KCNQ1 inh 8 (no result: KCC2 mod)
C=CCC(O)(CC=C)CNC(=O)C1CCC(=O)N(CCCc2ccccc2)C1 (centres undefined)	hERG rescue 6.7 (no result: KCC2 mod)
Cc1ccccc1-n1c(SCC(=O)N2CCOCC2)nc(O)cc1=O	none (no result: KCC2 mod)
COc1ccc2[nH]c(C)c(C(=O)CN(C)C)c2c1	none (no result: KCC2 mod)
O=C(Nc1nc(-c2cc(F)ccc2F)cs1)c1ccccn1	KCC2 mod 7.4
N#Cc1ccc(C(=O)OCC(=O)Nc2cccc(S(=O)(=O)N3CCCCC3)c2)cc1	none (no result: hERG rescue, KCC2 mod, KCNQ1 inh, KCNK9 inh, KCNQ1 act)
CC(C)(C)c1ccc(C(=O)NC(=S)NNC(=O)c2cccs2)cc1	KCC2 mod 57, KCNQ1 act 12
COc1cc(NC(=O)c2cc(-c3cccnc3)nc3ccc(C)cc23)c(OC)cc1Cl	hERG rescue 6.5 (no result: KCNK3 block, KCC2 mod)
CC1(c2ccccc2)CC(C)(C)N2C(=O)/C(=C3\SC(=S)NC3=O)c3cccc1c32 (centres undefined)	KCC2 mod 20, KCNQ1 act 81
Cc1ccccc1OCC1CNC(=O)O1 (centres undefined)	none (no result: KCC2 mod)
Cc1cccc(C)c1-n1nnnc1S(=O)(=O)Cc1ccccc1Cl	KCNK3 block -8.7 (no result: hERG rescue, KCNQ1 inh, KCNK9 inh, KCNQ1 act)
CCN(CC)CCN1C(=O)c2ccccc2NC1c1ccccc1F (centres undefined)	hERG rescue 5.1
O=C(O)c1cc(NN=Nc2cccc([N+](=O)[O-])c2)cc([N+](=O)[O-])c1	none
CC1=CC(C)(C)Nc2cc(C)c(C)cc21	none (no result: hERG rescue, KCC2 mod, KCNQ1 inh, KCNK9 inh, KCNQ1 act)
COc1cc(C2CC(=O)N(CC(=O)NCc3ccco3)c3ccccc3S2)cc(OC)c1OC (centres undefined)	none
CCCCNS(=O)(=O)c1ccc2nc(SCC(=O)Nc3sccc3C#N)[nH]c2c1	KCNQ1 inh 11 (no result: KCC2 mod)
CN(c1ccccc1)S(=O)(=O)c1cc(C(=O)c2nccn2C)ccc1Cl	none
CSc1nc(SCC(=O)O)c2sc3nc(-c4ccccc4)c4c(c3c2n1)CCC4	KCC2 mod 6.1, KCNQ1 act 10

Compound activity as filed in PubChem.
